In ChEMBL document CHEMBL5724801, “EUbOPEN Chemogenomics Library - Multiplex” (2024):
Values joined by “and” are separate entries in the source; they are usually repeats but may differ in a detail not shown here. Identical values can stand only once.

Test system: U2OS
Assay: Multiplex assay against U2OS
Type: toxicity, cell-based
Conditions: human
How it was run: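 Cells were classed with CellPathfinder machine-learning gating, first as Hoechst high-intensity objects or normal cells, then (normal cells) as healthy, pyknosed or fragmented nuclei, and finally (pyknosed cells) as mitotic or apoptotic. Staining of live cells at seeding used Hoechst33342, BioTracker Green Microtubule Cytoskeleton Dye, MitoTracker Red and Annexin V Alexa Fluor 680, with imaging on a CQ1 microscope at 37°C and 5% CO2 after compound addition. Tubulin, mitochondrial-mass and membrane-permeability phenotypes are per cents of healthy-nucleus cells.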

[1] = 12 h, 1 µM, compound concentration 1 uM
[2] = 12 h, 10 µM, compound concentration 10 uM
[3] = 24 h, 1 µM, compound concentration 1 uM
[4] = 24 h, 10 µM, compound concentration 10 uM
[5] = 48 h, 1 µM, compound concentration 1 uM
[6] = 48 h, 10 µM, compound concentration 10 uM

## COc1cccc2c1c(NS(=O)(=O)c1ccc(Cl)s1)nn2Cc1cccc(CNC(=O)C(C)(C)O)c1
[1]
  Population Apoptotic (%): 86% and 81%
  Population Fragmented Nuclei (%): 23% and 29%
  Population Healthy Nuclei (%): 67% and 64%
  Population Hoechst High Intensity Objects (%): 3% and 6%
  Population Membrane Permeable-Phenotype (%): 4% and 7%
  Population Mitochondria Different-Phenotype (%): 1% and 3%
  Population Mitotic Cells (%): 13% and 18%
  Population Normal (%): 96% and 93%
  Population Pyknosed Nuclei (%): 9% and 5%
  Population Tubulin-Different-Phenotype (%): 1% and 6%
  Total Cell Count: 261 and 201
[2]
  Population Apoptotic (%): 76% and 83%
  Population Fragmented Nuclei (%): 26% and 25%
  Population Healthy Nuclei (%): 65% and 70%
  Population Hoechst High Intensity Objects (%): 1% and 5%
  Population Membrane Permeable-Phenotype (%): 6% and 8%
  Population Mitochondria Different-Phenotype (%): 2% and 3%
  Population Mitotic Cells (%): 23% and 16%
  Population Normal (%): 98% and 94%
  Population Pyknosed Nuclei (%): 8% and 4%
  Population Tubulin-Different-Phenotype (%): 4% and 2%
  Total Cell Count: 264 and 140
[3]
  Population Apoptotic (%): 96% and 90%
  Population Fragmented Nuclei (%): 20% and 28%
  Population Healthy Nuclei (%): 70% and 66%
  Population Hoechst High Intensity Objects (%): 1% and 5%
  Population Membrane Permeable-Phenotype (%): 5% and 8%
  Population Mitochondria Different-Phenotype (%): 1% and 3%
  Population Mitotic Cells (%): 3% and 9%
  Population Normal (%): 98% and 94%
  Population Pyknosed Nuclei (%): 8% and 4%
  Population Tubulin-Different-Phenotype (%): 3% and 6%
  Total Cell Count: 307 and 242
[4]
  Population Apoptotic (%): 90% and 88%
  Population Fragmented Nuclei (%): 25%
  Population Healthy Nuclei (%): 64% and 68%
  Population Hoechst High Intensity Objects (%): 1% and 5%
  Population Membrane Permeable-Phenotype (%): 5% and 8%
  Population Mitochondria Different-Phenotype (%): 3% and 4%
  Population Mitotic Cells (%): 10% and 11%
  Population Normal (%): 98% and 94%
  Population Pyknosed Nuclei (%): 10% and 5%
  Population Tubulin-Different-Phenotype (%): 2%
  Total Cell Count: 304 and 167
[5]
  Population Apoptotic (%): 95% and 74%
  Population Fragmented Nuclei (%): 14% and 22%
  Population Healthy Nuclei (%): 76% and 68%
  Population Hoechst High Intensity Objects (%): 1% and 7%
  Population Membrane Permeable-Phenotype (%): 4% and 5%
  Population Mitochondria Different-Phenotype (%): 1% and 4%
  Population Normal (%): 98% and 92%
  Population Pyknosed Nuclei (%): 9%
  Population Tubulin-Different-Phenotype (%): 2% and 5%
  Total Cell Count: 463 and 314
[6]
  Population Apoptotic (%): 93% and 100%
  Population Fragmented Nuclei (%): 20% and 22%
  Population Healthy Nuclei (%): 71%
  Population Hoechst High Intensity Objects (%): 2% and 3%
  Population Membrane Permeable-Phenotype (%): 5%
  Population Mitochondria Different-Phenotype (%): 2% and 3%
  Population Mitotic Cells (%): 6% and 0%
  Population Normal (%): 97% and 96%
  Population Pyknosed Nuclei (%): 8% and 5%
  Population Tubulin-Different-Phenotype (%): 3%
  Total Cell Count: 413 and 235

## CCOc1c2c(c(OCC)c3ncccc13)CN(c1ccc(CS(=O)(=O)NC(=O)Cc3ccccc3OC)cc1C)C2=O
[1]
  Population Apoptotic (%): 64% and 100%
  Population Fragmented Nuclei (%): 22% and 13%
  Population Healthy Nuclei (%): 70% and 82%
  Population Hoechst High Intensity Objects (%): 2% and 1%
  Population Membrane Permeable-Phenotype (%): 7% and 9%
  Population Mitochondria Different-Phenotype (%): 3%
  Population Normal (%): 97% and 98%
  Population Pyknosed Nuclei (%): 7% and 4%
  Population Tubulin-Different-Phenotype (%): 2% and 6%
  Total Cell Count: 189 and 93
[2]
  Population Apoptotic (%): 81% and 80%
  Population Fragmented Nuclei (%): 30% and 21%
  Population Healthy Nuclei (%): 63% and 75%
  Population Hoechst High Intensity Objects (%): 2%
  Population Membrane Permeable-Phenotype (%): 5% and 8%
  Population Mitochondria Different-Phenotype (%): 3% and 6%
  Population Mitotic Cells (%): 18% and 20%
  Population Normal (%): 97%
  Population Pyknosed Nuclei (%): 6% and 3%
  Population Tubulin-Different-Phenotype (%): 2% and 3%
  Total Cell Count: 248 and 136
[3]
  Population Apoptotic (%): 80% and 100%
  Population Fragmented Nuclei (%): 21% and 19%
  Population Healthy Nuclei (%): 71% and 76%
  Population Hoechst High Intensity Objects (%): 3% and 1%
  Population Membrane Permeable-Phenotype (%): 4% and 7%
  Population Mitochondria Different-Phenotype (%): 0% and 4%
  Population Mitotic Cells (%): 20% and 0%
  Population Normal (%): 96% and 98%
  Population Pyknosed Nuclei (%): 6% and 4%
  Population Tubulin-Different-Phenotype (%): 1% and 4%
  Total Cell Count: 235 and 125
[4]
  Population Apoptotic (%): 76% and 100%
  Population Fragmented Nuclei (%): 27% and 17%
  Population Healthy Nuclei (%): 61% and 76%
  Population Hoechst High Intensity Objects (%): 3% and 0%
  Population Membrane Permeable-Phenotype (%): 6%
  Population Mitochondria Different-Phenotype (%): 2%
  Population Mitotic Cells (%): 23% and 0%
  Population Normal (%): 96% and 99%
  Population Pyknosed Nuclei (%): 10% and 5%
  Population Tubulin-Different-Phenotype (%): 1% and 5%
  Total Cell Count: 285 and 152
[5]
  Population Apoptotic (%): 85% and 100%
  Population Fragmented Nuclei (%): 19% and 17%
  Population Healthy Nuclei (%): 74% and 79%
  Population Hoechst High Intensity Objects (%): 2% and 4%
  Population Membrane Permeable-Phenotype (%): 3% and 7%
  Population Mitochondria Different-Phenotype (%): 1% and 3%
  Population Mitotic Cells (%): 15% and 0%
  Population Normal (%): 97% and 95%
  Population Pyknosed Nuclei (%): 5% and 2%
  Population Tubulin-Different-Phenotype (%): 2% and 5%
  Total Cell Count: 344 and 167
[6]
  Population Apoptotic (%): 91% and 100%
  Population Fragmented Nuclei (%): 19% and 18%
  Population Healthy Nuclei (%): 71% and 74%
  Population Hoechst High Intensity Objects (%): 2%
  Population Membrane Permeable-Phenotype (%): 5% and 8%
  Population Mitochondria Different-Phenotype (%): 1% and 4%
  Population Mitotic Cells (%): 8% and 0%
  Population Normal (%): 97%
  Population Pyknosed Nuclei (%): 9% and 6%
  Population Tubulin-Different-Phenotype (%): 2% and 3%
  Total Cell Count: 385 and 236
